From paper PMC8286830 (Biochemical Journal, 2021)
Several values for one entry are separate records, joined by “and”; a condition that tells them apart may be missing. Equal values may be shown once. Entries after “also recorded” stand apart in the source; their conditions may differ.

Tests used:
N-TgCEN1 [1] = experiment: Turbidimetry at 340 nm, N-TgCEN1; format: physicochemical, Toxoplasma gondii; settings: 20 µM, 1 mM CaCl2, 20 mM KCl pH 7.5, 37°C
In short: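 Recombinant N-domain (1–94) or C-domain (95–169), Ni-affinity purified. A340 followed over time in a 1 cm cuvette. Standard conditions: 20 µM protein, 20 mM Tris–HCl, 20 mM KCl pH 7.5, 1 mM CaCl2, 37°C. Conditions also varied: CaCl2 0–2 mM, temperature 4–45°C, protein 5–50 µM, KCl 0–150 mM, or 600 µM ANS added.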

N-TgCEN1 [2] = experiment: DLS particle size of N-TgCEN1; format: physicochemical, Toxoplasma gondii; settings: 10 µM
In short: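 Domains produced in E. coli Rosetta: N-domain residues 1–94 and C-domain 95–169. […] 10 µM protein in 20 mM Tris–HCl pH 7.5, 1 mM CaCl2, at selected KCl concentrations or with 600 µM ANS. Samples centrifuged at 21 000 g for ≥30 min; filtered buffers. Hydrodynamic diameter reported as number distribution (633 nm laser, 173°).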

Δ21TgCEN1 [3] = target: T1, Δ21TgCEN1 (Toxoplasma gondii, UniProt A0A125YHX7); experiment: Turbidimetry at 340 nm, Δ21TgCEN1; format: physicochemical
T1 sequence (A0A125YHX7 22-169): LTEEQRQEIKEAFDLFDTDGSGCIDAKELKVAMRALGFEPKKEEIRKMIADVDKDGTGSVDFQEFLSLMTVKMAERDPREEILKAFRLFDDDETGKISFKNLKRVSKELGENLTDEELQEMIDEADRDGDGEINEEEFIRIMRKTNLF
In short: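 Construct lacking residues 1–21 (E. coli Rosetta) at 20 µM in 20 mM Tris–HCl, 20 mM KCl pH 7.5, 1 mM CaCl2, 37°C. A340 followed over time, before and after adding 50 µM synthetic N-terminal peptide (residues 1–21). Peptide alone with CaCl2 run as a control trace.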

Δ21TgCEN1 [4] = target: T1, Δ21TgCEN1; experiment: DLS particle size / count rate of Δ21TgCEN1; format: physicochemical; settings: all other conditions: temperature, protein concentration, KCl, ANS
In short: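 Recombinant tag-free Δ21TgCEN1 from E. coli Rosetta (Ni affinity, TEV cleavage). For DLS, 10 µM protein in 20 mM Tris–HCl, 20 mM KCl pH 7.5 with 1 mM CaCl2 at 37°C was spun at 21 000 g for ≥30 min, then measured before and after adding 50 µM N21 peptide. Diameter was reported as number distribution. In parallel, A340 turbidity of 20 µM protein was followed over time.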

TgCEN1 [5] = experiment: Turbidimetry at 340 nm, TgCEN1 self-assembly; format: physicochemical, Toxoplasma gondii
In short: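 Full-length protein (E. coli Rosetta) at 20 µM in 20 mM Tris–HCl, 20 mM KCl pH 7.5, 37°C, A340 recorded versus time. Run with 1 mM CaCl2, with 1 mM EGTA, or with EGTA added to Ca2+-saturated protein. Ca2+ series 5–2000 µM, read at 25 min versus metal/protein ratio. Also varied: temperature 4–45°C, protein 5–50 µM, KCl 0–150 mM, and 600 µM ANS.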

TgCEN1 [6] = experiment: DLS particle size of TgCEN1; format: physicochemical, Toxoplasma gondii
TgCEN1 [7] = experiment: DLS thermal ramping of TgCEN1; format: physicochemical, Toxoplasma gondii; settings: 5 µM protein, 1 mM CaCl2, pH 7.5
In short: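 Full-length recombinant protein (E. coli Rosetta) at 5 µM with 1 mM CaCl2 in 20 mM Tris–HCl, 20 mM KCl pH 7.5, clarified by centrifugation. Temperature stepped from 15 to 45°C in 1°C increments, with DLS size measured at each step. Z-average (intensity-weighted mean hydrodynamic size) recorded; midpoint from logistic fit.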

[8] = via N-terminal EF-hands, in vitro; cited from earlier work

B1: N-TgCEN1: N-terminal domain of TgCEN1, 1–94 aa (protein)
chain: MHSRKGASSLPRGRGAGKKTELTEEQRQEIKEAFDLFDTDGSGCIDAKELKVAMRALGFEPKKEEIRKMIADVDKDGTGSVDFQEFLSLMTVKM
modifications: left off: His tag (from the Nickel affinity chromatography), end not stated, cleaved
- turbidity at 340 nm (N-TgCEN1 [1]): no turbidity changes at 340 nm
- particle diameter (N-TgCEN1 [2]; 1 mM CaCl2, 20 mM Tris–HCl, 20 mM KCl pH 7.5): 250 ± 1 nm
- association at high ionic strength (N-TgCEN1 [2]; selected KCl concentrations, 1 mM CaCl2, DLS): inhibition of association process

B2: Δ21TgCEN1: truncated variant of TgCEN1 lacking the first 21 residues (22–169) (protein)
chain: LTEEQRQEIKEAFDLFDTDGSGCIDAKELKVAMRALGFEPKKEEIRKMIADVDKDGTGSVDFQEFLSLMTVKMAERDPREEILKAFRLFDDDETGKISFKNLKRVSKELGENLTDEELQEMIDEADRDGDGEINEEEFIRIMRKTNLF
- turbidity at 340 nm (Δ21TgCEN1 [3]; 1 mM CaCl2, same conditions as full-length (20 µM, 37°C, pH 7.5)): no changes in turbidity at 340 nm
- self-assembly process (Δ21TgCEN1 [3]; removal of the first 21 residues, Ca^2+): completely abolished
- turbidity or size distribution changes (Δ21TgCEN1 [4]): No changes in turbidity or size distribution

B3: TgCEN1: centrin isoform 1 from Toxoplasma gondii, full-length, overexpressed in E. coli (protein)
chain: MHSRKGASSLPRGRGAGKKTELTEEQRQEIKEAFDLFDTDGSGCIDAKELKVAMRALGFEPKKEEIRKMIADVDKDGTGSVDFQEFLSLMTVKMAERDPREEILKAFRLFDDDETGKISFKNLKRVSKELGENLTDEELQEMIDEADRDGDGEINEEEFIRIMRKTNLF
- self-assembly at high ionic strength (turbidity at 340 nm) (TgCEN1 [5]; 0–150 mM KCl, 20 mM Tris–HCl pH 7.5, 1 mM CaCl2, 37°C): clear inhibition of self-assembly process at high ionic strength
- turbidity at 340 nm (TgCEN1 [5]; 20 µM, 1 mM CaCl2, 20 mM Tris–HCl, 20 mM KCl pH 7.5, 37°C): clear increase in turbidity
- turbidity at 340 nm (TgCEN1 [5]; EGTA added to Ca^2+-saturated TgCEN1, 20 µM, pH 7.5, 37°C): significantly reduced
- turbidity change on Mg^2+ addition (TgCEN1 [5]; Mg^2+ up to 10 mM, data not shown): No changes in the turbidity profiles
- self-assembly rate and plateau (turbidity at 340 nm) (TgCEN1 [5]; increasing TgCEN1 concentration (5–50 µM), 1 mM CaCl2, 37°C): faster self-assembly process and a higher plateau
- self-assembly rate and plateau (turbidity at 340 nm) (TgCEN1 [5]; increasing temperature (4–45°C), 1 mM CaCl2): increase in the slope of the growth phase at 340 nm and a higher plateau
- light scattering below threshold concentration (TgCEN1 [5]; protein concentrations less than 5 µM): Low light scattering
- hydrodynamic diameter (TgCEN1 [6]; 10 µM, 1 mM CaCl2, 20 mM Tris–HCl, 20 mM KCl pH 7.5, 37°C, DLS number distribution, no additive): 570 ± 5 nm and ~570 nm
- number-averaged hydrodynamic diameter (TgCEN1 [6]; 10 µM, absence of Ca^2+ (1 mM EGTA), 20 mM Tris–HCl, 20 mM KCl pH 7.5, 37°C, DLS number distribution): 7.54 ± 0.01 nm
- association state (TgCEN1 [6]; 150 mM KCl, 1 mM CaCl2, 37°C): monomeric in solution
- hydrodynamic diameter (TgCEN1 [6]; high ionic strength (KCl), 20 mM Tris–HCl pH 7.5, 1 mM CaCl2, 37°C): ~7 nm
- hydrodynamic diameter (TgCEN1 [6]; low salt concentrations, 20 mM Tris–HCl pH 7.5, 1 mM CaCl2, 37°C): 600–800 nm
- z-average hydrodynamic diameter (TgCEN1 [7]; 15°C): ~230 nm
- z-average hydrodynamic diameter (TgCEN1 [7]; 45°C): ~470 nm
- Ca^2+ ions bound [8]: two Ca^2+ ions; also recorded: two high affinity Ca^2+-binding sites in the N-lobe
